Here are results for 1 molecule from ChEMBL document CHEMBL3352644, “Selenadiazole derivatives as potent thioredoxin reductase inhibitors that enhance the radiosensitivity of cancer cells” (Eur J Med Chem, 2014).

Structures are written as SMILES. Values after ≈ are worked out from the molar mass of the structure shown. Active and inactive are the calls of the source. No cut-off for these calls is given here.

Test [1] has as its system A-375. The test is described as follows: Induction of apoptosis in human A375 cells assessed as accumulation at subG1 phase at 4 ug/mL incubated for 18 hrs by propidium iodide staining based flow cytometry (reference value: 1.8%). Type of test: functional. An outline of the steps:
(§1)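 A375 cells treated at 10 or 4 µg/ml for 6 h, given 0 or 8 Gy X-ray, then 12 h more. Trypsinized, washed in PBS, fixed overnight in ice-cold 75% ethanol at −20 °C. Stained with propidium iodide, 30 min at 37 °C in the dark; DNA content and sub-G1 population read by flow cytometry.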

Test [2] concerns the target T1, MAP kinase p38 (Homo sapiens) (UniProt O15264+Q15759+Q16539+P53778). The test is described as follows: Induction of p38 phosphorylation in human A375 cells at 4 ug/mL incubated for 18 hrs by Western blotting method. Type of test: cell-based. To be noted: A-375. The method, boiled down:
(§2)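 A375 cells given […] for 6 h, then 0 or 8 Gy X-ray at 1.5 Gy/min and 12 h further culture. Lysis in ice-cold RIPA, pH 7.4, with protease and phosphatase inhibitors; protein by BCA. […] protein per lane on SDS-PAGE, transferred to nitrocellulose. Blocked in 5% milk/TBST. Primary 1:1000, 10 h, 4 °C; HRP secondary 1:2000, 1.5 h.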

Test [3] relates to A-375. The test is described as follows: Cytotoxicity against human A375 cells after 18 hrs by MTT assay. Type of test: functional, cell-based. As to conditions: A-375, 18 h. The method, boiled down:
(§3)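 A375 cells (DMEM, 10% FBS, 37 °C, 5% CO2) seeded at 4 × 10⁴ cells/well and grown to 70–80% confluence. Treated with 0, 1, 2, 4, 8, 16 or 32 µg/ml for 6 h, then given 0 or 8 Gy X-ray (linear accelerator, 1.5 Gy/min), then 12 h more at 37 °C. MTT 4 h, formazan dissolved in DMSO, read at 570 nm; % of control; three repeats.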

For test [4], the system named is A-375. The experiment in a line: Induction of cell cycle arrest in human A375 cells assessed as accumulation at S phase at 4 ug/mL incubated for 18 hrs by propidium iodide staining based flow cytometry (reference value: 37.2%). Type of test: functional. An outline of the steps: as §1
Test [5] concerns A-375. The experiment in a line: Cytotoxicity against human A375 cells incubated for 6 hrs followed by irradiation with 8 Gy X-ray at 37 degC for 12 hrs by MTT assay. As to conditions: A-375, light or radiation study. Type of test: functional, cell-based. The method, boiled down: as §3
In test [6] the test system is A-375. The experiment in a line: Induction of ROS generation in human A375 cells at 2 ug/mL incubated for 6 hrs followed by irradiation with 8 Gy X-ray at 37 degC for 12 hrs by DCF and DHE dye based fluorescence assay. Type of test: functional, cell-based. The method, boiled down:
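A375 cells (4 × 10⁴/well) cultured 24 h, then treated 6 h at 8 or 16 µg/ml or at 2 or 4 µg/ml, and given 0 or 8 Gy X-ray. Loaded with H₂DCF or DHE for 30 min at 37 °C in the dark. Fluorescence read at 485/535 nm (DCF) or 480/610 nm (DHE); % of control.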

Test [7] deals with A-375. The experiment in a line: Induction of apoptosis in human A375 cells assessed as caspase 3 activation at 2 ug/mL incubated for 6 hrs followed by irradiation with 8 Gy X-ray at 37 degC for 12 hrs by fluorometric assay. Type of test: functional, cell-based. An outline of the steps: (§4)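 Cells seeded at 1 × 10⁶ per 10 cm dish and treated with 2 µg/ml alone or with 8 Gy X-ray for 18 h total. RIPA lysates clarified by spinning at 12,000 rpm for 5 min; 80 µg protein given Ac-DEVD-AMC (caspase-3), Ac-IETD-AMC (caspase-8) or Ac-LEHD-AMC (caspase-9). Incubated 2 h at 37 °C in the dark; fluorescence at 380/440 nm.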

For test [8], the target named is Thioredoxin reductase (Homo sapiens) (UniProt Q16881+Q9NNW7+Q86VQ6). The experiment in a line: Inhibition of TrxR antioxidant enzyme activity in human A375 cells at 2 ug/mL incubated for 6 hrs followed by irradiation with 8 Gy X-ray at 37 degC for 12 hrs by insulin reduction assay. Type of test: cell-based. To be noted: A-375.
Test [9] has as its system A-375. The experiment in a line: Induction of cell morphological changes in human A375 cells pre-treated with 20 uM p38 inhibitor […] for 1 hr followed by 8 ug/mL compound exposure for 18 hrs. Type of test: functional, cell-based.
For test [10], the system named is A-375. The experiment in a line: Reduction in Trx expression in human A375 cells at 2 ug/mL after 18 hrs by Western blotting method. Type of test: functional, cell-based.
In test [11] the test system is A-375. The test is described as follows: Induction of cell cycle arrest in human A375 cells assessed as accumulation at G1/G0 phase at 4 ug/mL incubated for 18 hrs by propidium iodide staining based flow cytometry (reference value: 48.9%). Type of test: functional. An outline of the steps: as §1
Test [12] relates to A-375. The experiment in a line: Reduction in Bcl-2 expression in human A375 cells at 4 ug/mL incubated for 6 hrs followed by irradiation with 8 Gy X-ray at 37 degC for 12 hrs by Western blotting method. Type of test: functional, cell-based. An outline of the steps: as §2
For test [13], the system named is A-375. The test is described as follows: Induction of cell cycle arrest in human A375 cells assessed as accumulation at G2/M phase at 4 ug/mL incubated for 18 hrs by propidium iodide staining based flow cytometry (reference value: 13.9%). Type of test: functional. The method, boiled down:
as §1

Test [14] has as its target c-Jun N-terminal kinase, JNK (Homo sapiens) (UniProt P45983+P53779+P45984). The experiment in a line: Induction of JNK phosphorylation in human A375 cells at 4 ug/mL incubated for 6 hrs followed by irradiation with 8 Gy X-ray at 37 degC for 12 hrs by Western blotting method. As to conditions: A-375. Type of test: cell-based. An outline of the steps: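 A375 cells pretreated 6 h with compound at 4 µg/ml, given 0 or 8 Gy X-ray, then incubated 12 h more. Lysed in RIPA buffer, pH 7.4, with protease and phosphatase inhibitors; 50 µg protein run on SDS-PAGE and blotted to nitrocellulose. Blocked in 5% milk; primary antibodies 1:1000, 10 h at 4 °C; HRP secondary 1:2000.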

For test [15], the system named is A-375. The test is described as follows: Induction of cell cycle arrest in human A375 cells assessed as accumulation at G2/M phase at 4 ug/mL incubated for 6 hrs followed by irradiation with 8 Gy X-ray at 37 degC for 12 hrs by propidium iodide staining based flow cytometry (reference value: 47.2%). Type of test: functional. The method, boiled down:
as §1

Test [16] addresses T1, MAP kinase p38 (Homo sapiens). The experiment in a line: Induction of p38 phosphorylation in human A375 cells at 4 ug/mL incubated for 6 hrs followed by irradiation with 8 Gy X-ray at 37 degC for 12 hrs by Western blotting method. Type of test: cell-based. To be noted: A-375. The method, boiled down:
as §2

Test [17] concerns A-375. The experiment in a line: Induction of ROS generation in human A375 cells at 2 ug/mL […] by DCF and DHE dye based fluorescence assay. Type of test: functional, cell-based.
The subject of test [18] is A-375. The experiment in a line: Induction of apoptosis in human A375 cells assessed as caspase 9 activation at 2 ug/mL incubated for 18 hrs by fluorometric assay. Type of test: functional, cell-based. The method, boiled down: as §4
The subject of test [19] is A-375. The experiment in a line: Cytotoxicity against human A375 cells pre-treated with 20 uM JNK inhibitor SP600125 for 1 hr followed by 8 ug/mL compound exposure for 18 hrs by MTT assay. Type of test: functional, cell-based. The method, boiled down:
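A375 cells pretreated 1 h with 20 µM SP600125 (JNK) or SB203580 (p38), then exposed to compound at 8 µg/ml for 18 h. Viability by MTT (formazan in DMSO, 570 nm), expressed as % of control.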

For test [20], the system named is A-375. The test is described as follows: Induction of apoptosis in human A375 cells assessed as caspase 9 activation at 2 ug/mL incubated for 6 hrs followed by irradiation with 8 Gy X-ray at 37 degC for 12 hrs by fluorometric assay. Type of test: functional, cell-based. An outline of the steps:
as §4

With `COc1cc(-c2nc3cc(-c4ccc5n[se]nc5c4)ccc3[nH]2)cc(OC)c1OC`, the Activity in [1] is 36.2%; in [4], 34%; in test [11] it was 21.6%; in test [13] it was 44.4%; in test [15] it was 22.1%. Further, the outcome in [2], in test [6], in test [7], in test [10], in test [12] and in test [14] was Active. The outcome in [16], in test [17], in [18], in test [19] and in [20] was Active. For the same molecule, the half-maximal inhibitory concentration (IC50) in [3] is 12.4 µg/mL (≈ 26.6 µM); in [5], 2.2 µg/mL (≈ 4.73 µM). For the same molecule, the inhibition entry in test [8] was “Active”. Further, in [9], the outcome was inactive.
